In ChEMBL document CHEMBL1122845, “Inhibitors of blood platelet aggregation. Effects of some 1,2-benzisothiazol-3-ones on platelet responsiveness to adenosine diphosphate and collagen” (J Med Chem, 1985):

Tests used:
[1] = tested on: Cavia porcellus; assay: The compound was tested ex vivo at a dose of 0.08 mmol/kg or collagen induced platelet aggregation in guinea pig; format: functional
Summary of the method: (§1)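 Male rats (~200 g) or guinea pigs (~300 g), overnight fasted, n=5-10, received compound orally in 1% methylcellulose (5 mL/kg); vehicle-only controls. After 2 h, CO2 kill and vena cava blood into citrate (102 mM rat, 129 mM guinea pig). PRP set to 800000/µL (rat) or 500000/µL (guinea pig). Collagen EC50 (response of 50 mm; max 50 µg/mL) interpolated from a log plot. Dose ratio = treated/control mean EC50; t-test. Pooled PRP sometimes used.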

[2] = tested on: Cavia porcellus; assay: Ex vivo inhibition of ADP induced guinea pig platelet aggregation following 0.08 mmol/kg administration.; format: functional
Summary of the method: (§2)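 Fasted male rats (~200 g) or guinea pigs (~300 g), n=5-10, dosed orally (5 mL/kg) in 1% methylcellulose; methylcellulose alone as control. Killed with CO2 after 2 h. Vena cava blood citrated (102 mM rat, 129 mM guinea pig); PRP adjusted to 800000/µL (rat) or 500000/µL (guinea pig). EC25 for first-phase ADP aggregation (max 8 µM) interpolated from two 2-fold-spaced ADP levels. Dose ratio = treated/control mean EC25; Student's t-test. Some groups tested as pooled PRP.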

[3] = tested on: Rattus norvegicus; assay: The compound was tested ex vivo at a dose of 0.15 mmol/kg for collagen induced platelet aggregation in rat; format: functional; summary of the method: as §1
[4] = tested on: Rattus norvegicus; assay: The compound was tested ex vivo at a dose of 0.15 mmol/kg for ADP induced platelet aggregation in rat; format: functional; summary of the method: as §2
[5] = tested on: Cavia porcellus; assay: Ex vivo inhibition of collagen induced guinea pig platelet aggregation following 0.08 mmol/kg administration.; format: functional; summary of the method: as §1
[6] = tested on: Cavia porcellus; assay: The compound was tested ex vivo at a dose of 0.04 mmol/kg for ADP induced platelet aggregation in guinea pig; format: functional; summary of the method: as §2
[7] = tested on: Cavia porcellus; assay: The compound was tested ex vivo at a dose of 0.04 mmol/kg for collagen induced platelet aggregation in guinea pig; format: functional; summary of the method: as §1
[8] = species on record: Homo sapiens; assay: In vitro inhibitory activity against human platelet aggregation in the presence of Adenosine diphosphate; format: functional
Summary of the method: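 Human citrated PRP, platelet count adjusted to 350000/µL with autologous platelet-poor plasma. 90 µL PRP preincubated 3 min at 37 °C with compound or saline (DMF vehicle where needed), stirred at 1100 rpm. ADP chosen per preparation to give a clear first-phase response (typically 1 µM). Photometric read-out: maximum rise in light transmission within 1 min. IC50 determined.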

[9] = species on record: Homo sapiens; assay: (§3) In vitro inhibitory activity against human platelet aggregation in the presence of collagen; format: functional, organism-based
[10] = tested on: Rattus norvegicus; assay: The compound was tested ex vivo at a dose of 0.08 mmol/kg for collagen induced platelet aggregation in rat; format: functional; summary of the method: as §1
[11] = tested on: Rattus norvegicus; assay: The compound was tested ex vivo at a dose of 0.08 mmol/kg for ADP induced platelet aggregation in rat; format: functional; summary of the method: as §2
[12] = tested on: Cavia porcellus; assay: The compound was tested ex vivo fat a dose of 0.15 mmol/kg for collagen induced platelet aggregation in guinea pig; format: functional; summary of the method: as §1
[13] = tested on: Cavia porcellus; assay: The compound was tested ex vivo at a dose of 0.15 mmol/kg for ADP induced platelet aggregation in guinea pig; format: functional; summary of the method: as §2
[14] = tested on: Rattus norvegicus; assay: The compound was tested ex vivo at a dose of 0.3 mmol/kg for ADP induced platelet aggregation in rat; format: functional; summary of the method: as §2
[15] = tested on: Rattus norvegicus; assay: The compound was tested ex vivo at a dose of 0.3 mmol/kg for collagen induced platelet aggregation in rat; format: functional; summary of the method: as §1
[16] = species on record: Homo sapiens; assay: as §3; format: functional
Summary of the method: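 Aggregation measured photometrically in human citrated PRP (350000 platelets/µL, stirred at 1100 rpm). Compound or saline preincubated 3 min at 37 °C. Collagen at a just-maximal level chosen for each sample (typically 0.7-1.4 µg/mL). Maximum increase in light transmission measured. IC50 = concentration giving 50% inhibition.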

[17] = tested on: Cavia porcellus; assay: The compound was tested at a dose of 0.08 mmol/kg ex vivo for collagen induced platelet aggregation in guinea pig; format: functional; summary of the method: as §1
[18] = tested on: Rattus norvegicus; assay: The compound was tested at a dose of 0.15 mmol/kg ex vivo for collagen induced platelet aggregation in rat; format: functional; summary of the method: as §1
[19] = tested on: Rattus norvegicus; assay: The compound was tested at a dose of 0.15 mmol/kg ex vivo for ADP induced platelet aggregation in rat; format: functional; summary of the method: as §2
[20] = tested on: Cavia porcellus; assay: The compound was tested ex vivo at a dose of 0.15 mmol/kg for collagen induced platelet aggregation in guinea pig
[21] = tested on: Cavia porcellus; assay: The compound was tested ex vivo at a dose of 0.08 mmol/kg for collagen induced platelet aggregation in guinea pig; format: functional; summary of the method: as §1
[22] = tested on: Rattus norvegicus; assay: The compound was tested at a dose of 0.3 mmol/kg ex vivo for collagen induced platelet aggregation in rat; format: functional; summary of the method: as §1
[23] = tested on: Cavia porcellus; assay: The compound was tested ex vivo at a dose of 0.3 mmol/kg for collagen induced platelet aggregation in guinea pig; format: functional; summary of the method: as §1
[24] = tested on: Cavia porcellus; assay: The compound was tested ex vivo at a dose of 0.15 mmol/kg for collagen induced platelet aggregation in guinea pig; format: functional; summary of the method: as §1
[25] = tested on: Cavia porcellus; assay: The compound was tested ex vivo at a dose of 0.3 mmol/kg for ADP induced platelet aggregation in guinea pig; format: functional; summary of the method: as §2
[26] = tested on: Cavia porcellus; assay: The compound was tested ex vivo at a dose of 0.08 mmol/kg for ADP induced platelet aggregation in guinea pig; format: functional; summary of the method: as §2
[27] = species on record: Cavia porcellus; assay: The compound was tested ex vivo for collagen induced platelet aggregation in guinea pig; format: functional; summary of the method: as §1
[28] = species on record: Cavia porcellus; assay: The compound was tested ex vivo for ADP induced platelet aggregation in guinea pig; format: functional; summary of the method: as §2

## O=c1c2ccccc2sn1CCCCCN1CC2CCC(CC2)C1
[1]
  Activity: 2.8
[2]
  Activity: 1.2

## CCN(CC)CCn1sc2ccccc2c1=O
[3]
  Activity: 2.6
[4]
  Activity: 1.3

## O=c1c2ccccc2sn1CCCCN1CCCC1
[5]
  Activity: 1.9
[2]
  Activity: 1.4

## O=c1c2cc(Cl)c(Cl)cc2sn1CCN1CCCC1
[3]
  Activity: 1.8
[4]
  Activity: 1.4

## Cc1cc(C)c2c(=O)n(CCN3CCCCC3)sc2c1
[6]
  Activity: 2.1
[5]
  Activity: >21
[7]
  Activity: >21
[2]
  Activity: >24

## COc1cc2sn(CCCCN3CC4CCC(CC4)C3)c(=O)c2cc1OC
[8]
  IC50: 99 µM
[5]
  Activity: 5.4
[9]
  IC50: 16 µM
[10]
  Activity: 2.4
[11]
  Activity: 1.4
[2]
  Activity: 2.6

## O=c1c2ccccc2sn1CCN1CC2CCC(CC2)C1
[12]
  Activity: 1.7
[13]
  Activity: 1.1
[3]
  Activity: 2.2
[4]
  Activity: 1.6

## CCN(CC)CCn1sc2cc(Cl)c(Cl)cc2c1=O
[14]
  Activity: 1.2
[15]
  Activity: 6.5
[3]
  Activity: 2.1
[4]
  Activity: 0.8

## CN(CCn1sc2ccccc2c1=O)c1ccccc1
[3]
  Activity: 1.1
[4]
  Activity: 1

## O=c1c2ccccc2sn1CCc1ccccn1
[8]
  IC50: 20 µM
[15]
  Activity: 0.7
[16]
  IC50: 12 µM

## O=c1c2cc(Cl)c(Cl)cc2sn1CCc1ccccn1
[3]
  Activity: 1
[4]
  Activity: 1

## Cc1cc(C)c2c(=O)n(CCCN3CCCCC3)sc2c1
[17]
  Activity: 6.7
[2]
  Activity: 1.4

## COc1cc(OC)c2c(=O)n(CCN3CCCCC3)sc2c1
[5]
  Activity: >10
[2]
  Activity: >27

## O=c1[nH]sc2ccccc12
[8]
  IC50: > 200 µM
[15]
  Activity: 1
[16]
  IC50: 34 µM

## COc1cc2sn(CCN3CCCC3)c(=O)c2cc1OC
[3]
  Activity: 1.8
[4]
  Activity: 1.1

## O=c1c2ccccc2sn1CCN1CCCC1
[18]
  Activity: 2.3
[13]
  Activity: 1.9
[19]
  Activity: 0.9
[20]
  Activity: 13.9
[16]
  IC50: 30 µM

## COc1cc(OC)c2c(=O)n(CCN3CCCC3)sc2c1
[5]
  Activity: >31
[2]
  Activity: 4.6

## O=c1c2cc(Cl)c(Cl)cc2sn1CCN1CCCCC1
[3]
  Activity: 1.5
[4]
  Activity: 1.2

## COc1cc2sn(CCN3CC4CCC(CC4)C3)c(=O)c2cc1OC
[14]
  Activity: 1.9
[21]
  Activity: 1.7
[13]
  Activity: 1.3
[3]
  Activity: 2.9
[9]
  IC50: 110 µM
[22]
  Activity: >5.8
[23]
  Activity: 1.9
[24]
  Activity: 1.6
[25]
  Activity: 1
[26]
  Activity: 1.1
[4]
  Activity: 1.4

## Cc1cc2sn(CCc3ccccn3)c(=O)c2cc1C
[13]
  Activity: 0.9
[24]
  collagen EC50 dose ratio (treated/control): 0.8

## CCCCCn1sc2ccccc2c1=O
[15]
  Activity: 1.2

## O=c1c2ccccc2sn1CCCN1CCCCC1
[5]
  Activity: >26
[10]
  Activity: 2.4
[16]
  IC50: 17 µM
[11]
  Activity: 1
[2]
  Activity: 3.7

## COc1cc2sn(CCc3ccccn3)c(=O)c2cc1OC
[13]
  Activity: 1.1
[3]
  Activity: 2.8
[24]
  collagen EC50 dose ratio (treated/control): 1.5
[4]
  Activity: 1.8

## O=c1c2ccccc2sn1CCCCN1CCCCC1
[5]
  Activity: 3.4
[2]
  Activity: 1.1

## CCN(CC)CCn1sc2cc(C)cc(C)c2c1=O.O=S(=O)(O)c1ccc2ccccc2c1
[27]
  collagen EC50 dose ratio (treated/control): >36
[28]
  Activity: 2.8

## COc1cc2sn(CCCCc3ccccn3)c(=O)c2cc1OC
[13]
  Activity: 2.4
[24]
  collagen EC50 dose ratio (treated/control): 2.7
